The test system of data set [1] is Pseudomonas aeruginosa. Nature of the data set: Induction of biofilm degradation of Pseudomonas aeruginosa clinical isolate 29 at sub MIC concentration incubated for 1 hr by crystal violet staining analysis. It counts as functional. Put shortly: (§1)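 Bacteria at 1 × 10^6 CFU/mL in BM2 grown static at 37 °C for 24 h to form biofilm. Wells rinsed of unattached cells, then exposed for 1 h to serial peptide dilutions (1.56–50 μM). Washed, stained with 0.1% crystal violet, A590 read. Biomass given as % of untreated biofilm; no-bacteria wells as blanks. At least three biological repeats.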

For data set [2], the system named is Pseudomonas aeruginosa. Nature of the data set: Induction of biofilm degradation of Pseudomonas aeruginosa clinical isolate 52 at sub MIC concentration incubated for 1 hr by crystal violet staining analysis. The class given is functional. Put shortly:
as §1

The test system of data set [3] is Pseudomonas aeruginosa. The data set is described as follows: Induction of biofilm degradation of Pseudomonas aeruginosa clinical isolate 59 at sub MIC concentration incubated for 1 hr by crystal violet staining analysis. It counts as functional. The method in brief:
as §1

Data set [4] has as its system Pseudomonas aeruginosa. Nature of the data set: Induction of biofilm degradation of Pseudomonas aeruginosa clinical isolate 71 at sub MIC concentration incubated for 1 hr by crystal violet staining analysis. It counts as functional. The method in brief: as §1
Data set [5] has as its system Pseudomonas aeruginosa. The data set is described as follows: Induction of biofilm degradation of Pseudomonas aeruginosa clinical isolate 59 at 50 uM incubated for 1 hr by crystal violet staining analysis.
Data set [6] in a line: Drug degradation in cystic fibrosis patient derived sputum assessed as remaining activity at 100 uM measured after 30 mins by RP-HPLC analysis. It counts as ADME, tissue-based. The following applies: human, read-out: Drug degradation. Put shortly: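 Pooled CF patient sputum diluted 10-fold in Ca/Mg-free DPBS, centrifuged at 1000 rpm for 10 min. Peptide added to the supernatant at 100 μM final and held at 37 °C. Stopped with 10% HCl. Residual peptide measured by RP-HPLC on C18 with a 20–60% ACN gradient (0.1% TFA) over 50 min, as % of the unincubated mixture.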

The test system of data set [7] is Pseudomonas aeruginosa. The data set is described as follows: Antibiofilm activity against Pseudomonas aeruginosa clinical isolate 24 assessed as inhibition of biofilm formation at 1.56 uM incubated for 24 hrs by crystal violet staining based microtiter plate method. It counts as functional, organism-based. Put shortly:
(§2)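 Washed overnight cultures in BM2 medium at 1 × 10^6 CFU/mL with 2-fold serial peptide dilutions in a U-bottom 96-well plate. Incubated 24 h at 37 °C without agitation. Unattached cells washed off, then 0.1% crystal violet stain read at 590 nm. No-bacteria blanks. Biomass expressed as % of untreated biofilm. At least three biological repeats.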

Data set [8] relates to Pseudomonas aeruginosa. Nature of the data set: Antibiofilm activity against Pseudomonas aeruginosa clinical isolate 40 assessed as inhibition of biofilm formation at 1.56 uM incubated for 24 hrs by crystal violet staining based microtiter plate method. The class given is functional, organism-based. Put shortly:
as §2

The test system of data set [9] is Pseudomonas aeruginosa. The data set is described as follows: Antibiofilm activity against Pseudomonas aeruginosa clinical isolate 46 assessed as inhibition of biofilm formation at 1.56 uM incubated for 24 hrs by crystal violet staining based microtiter plate method. The class given is functional, organism-based. The method in brief:
as §2

The test system of data set [10] is Pseudomonas aeruginosa. Nature of the data set: Antibiofilm activity against Pseudomonas aeruginosa clinical isolate 59 assessed as inhibition of biofilm formation at 1.56 uM incubated for 24 hrs by crystal violet staining based microtiter plate method. The class given is functional, organism-based. The method in brief:
as §2

In data set [11] the test system is Pseudomonas aeruginosa. The data set is described as follows: Antibiofilm activity against Pseudomonas aeruginosa clinical isolate 71 assessed as inhibition of biofilm formation at 1.56 uM incubated for 24 hrs by crystal violet staining based microtiter plate method. It counts as functional, organism-based. The method in brief:
as §2

Data set [12] concerns Pseudomonas aeruginosa. The data set is described as follows: Antibiofilm activity against Pseudomonas aeruginosa clinical isolate 72 assessed as inhibition of biofilm formation at 1.56 uM incubated for 24 hrs by crystal violet staining based microtiter plate method. It counts as functional, organism-based. The method in brief:
as §2

The test system of data set [13] is Pseudomonas aeruginosa. Nature of the data set: Antibiofilm activity against Pseudomonas aeruginosa clinical isolate 82 assessed as inhibition of biofilm formation at 1.56 uM incubated for 24 hrs by crystal violet staining based microtiter plate method. It counts as functional, organism-based. Put shortly:
as §2

For data set [14], the system named is Pseudomonas aeruginosa. Nature of the data set: Antibiofilm activity against Pseudomonas aeruginosa clinical isolate 629 assessed as inhibition of biofilm formation at 1.56 uM incubated for 24 hrs by crystal violet staining based microtiter plate method. The class given is functional, organism-based. Put shortly:
as §2

For data set [15], the system named is Pseudomonas aeruginosa. The data set is described as follows: Induction of biofilm degradation of Pseudomonas aeruginosa clinical isolate 59 at 1.56 uM incubated for 1 hr by crystal violet staining analysis. It counts as functional. The method in brief: as §1
The subject of data set [16] is Pseudomonas aeruginosa. Nature of the data set: Antibiofilm activity against Pseudomonas aeruginosa PAO1 in artificial sputum medium at 100 uM incubated for 24 hrs by resazurin staining based microtiter plate method. The class given is functional, organism-based. The method in brief: (§3)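 Washed overnight culture set to OD ~0.05 in BM2, diluted 1:100 into artificial sputum medium (pH 6.9) in 24-well plates. Grown 3 days aerobically at 37 °C with agitation. Peptides (12.5–100 μM) added for 24 h with agitation. Biofilm disrupted by cellulase for 1 h at 37 °C. Resazurin 0.02% for 1–2 h, fluorescence ex 530/em 590 nm; viability as % of untreated wells.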

In data set [17] the test system is Pseudomonas aeruginosa. Nature of the data set: Antibiofilm activity against Pseudomonas aeruginosa clinical isolate 46 in artificial sputum medium at 100 uM incubated for 24 hrs by resazurin staining based microtiter plate method. The class given is functional, organism-based. Put shortly:
as §3
For orientation: The colour change of resazurin is a common sign of viable cells or microbes.

The test system of data set [18] is Pseudomonas aeruginosa. The data set is described as follows: Antibiofilm activity against Pseudomonas aeruginosa clinical isolate 46 in artificial sputum medium at 50 uM incubated for 24 hrs by resazurin staining based microtiter plate method. The class given is functional, organism-based. The method in brief: as §3
The subject of data set [19] is Pseudomonas aeruginosa. The data set is described as follows: Antibiofilm activity against Pseudomonas aeruginosa PAO1 in artificial sputum medium at 50 uM incubated for 24 hrs by resazurin staining based microtiter plate method. It counts as functional, organism-based. The method in brief:
as §3

The subject of data set [20] is Pseudomonas aeruginosa. Nature of the data set: Antibiofilm activity against Pseudomonas aeruginosa clinical isolate 24 in artificial sputum medium at 25 uM incubated for 24 hrs by resazurin staining based microtiter plate method relative to control. It counts as functional. Put shortly:
(§4)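 Overnight cultures were washed, resuspended in BM2 to OD ~0.05, and diluted 1:100 into artificial sputum medium (pH 6.9). Biofilms grew 3 days at 37 °C with aerobic agitation in 24-well plates. Peptides (12.5–100 μM) were then added for 24 h with agitation. Biofilm was disrupted with cellulase for 1 h at 37 °C. Resazurin (0.02%) was added for 1–2 h, fluorescence read at ex 530/em 590 nm, and viability expressed as % of untreated wells.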

Data set [21] relates to Pseudomonas aeruginosa. The data set is described as follows: Antibiofilm activity against Pseudomonas aeruginosa clinical isolate 82 in artificial sputum medium at 25 uM incubated for 24 hrs by resazurin staining based microtiter plate method relative to control. The class given is functional. The method in brief:
as §4

Data set [22] concerns Pseudomonas aeruginosa. Nature of the data set: Bactericidal activity against Pseudomonas aeruginosa clinical isolate 24 derived from cystic fibrosis patient sputum assessed as killing rate at 10 uM measured after 1 hr by time-kill assay relative to control. The class given is functional. Put shortly: (§5)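 Pooled CF patient sputum diluted 10-fold in 10 mM phosphate buffer (pH 7.0), centrifuged and 0.22 μm filtered. Bacteria at 10^6 CFU/mL in 10% sputum supernatant with 10 μM peptide for 1 h at 37 °C. Diluted and plated on LB agar; colonies counted against untreated plates.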

For data set [23], the system named is Pseudomonas aeruginosa. Nature of the data set: Bactericidal activity against Pseudomonas aeruginosa clinical isolate 46 derived from cystic fibrosis patient sputum assessed as killing rate at 10 uM measured after 1 hr by time-kill assay relative to control. It counts as functional. Put shortly: as §5
For data set [24], the system named is Pseudomonas aeruginosa. The data set is described as follows: Induction of biofilm degradation of Pseudomonas aeruginosa clinical isolate 24 derived from cystic fibrosis patient sputum at 1.56 to 50 uM by crystal violet based staining analysis. The following applies: dose 1.56-50 µM. It counts as functional. Put shortly:
(§6)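 Biofilm grown from 1 × 10^6 CFU/mL in pooled CF patient sputum diluted 10-fold with BM2, static, 37 °C, 24 h. Unattached cells rinsed off, then serial peptide dilutions (1.56–50 μM) applied for 1 h. Washed and stained with 0.1% crystal violet, read at 590 nm. Reported as % of untreated biomass, with no-bacteria blanks.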

The test system of data set [25] is Pseudomonas aeruginosa. Nature of the data set: Induction of biofilm degradation of Pseudomonas aeruginosa clinical isolate 46 derived from cystic fibrosis patient sputum at 1.56 to 50 uM by crystal violet based staining analysis. It counts as functional. Particulars: dose 1.56-50 µM. Put shortly: as §6
The test system of data set [26] is Pseudomonas aeruginosa. Nature of the data set: Induction of biofilm degradation of Pseudomonas aeruginosa clinical isolate 82 derived from cystic fibrosis patient sputum at 1.56 to 50 uM by crystal violet based staining analysis. The class given is functional. The following applies: dose 1.56-50 µM. Put shortly: as §6

Molecules are shown by their SMILES. Active and inactive are the calls of the source. The rule behind the calls is not given here.

The values below come from ChEMBL document CHEMBL5143722, “Antimicrobial Peptides against Multidrug-Resistant Pseudomonas aeruginosa Biofilm from Cystic Fibrosis Patients” (J Med Chem, 2022).

Regarding `CC(C)C[C@H](NC(=O)[C@H](CC(C)C)NC(=O)[C@H](CC(C)C)NC(=O)[C@H](CC(C)C)NC(=O)[C@H](CC(C)C)NC(=O)[C@H](CC(C)C)NC(=O)[C@H](CC(C)C)NC(=O)[C@H](CC(C)C)NC(=O)[C@H](CC(C)C)NC(=O)[C@H](CCCCN)NC(=O)[C@H](CCCCN)NC(=O)[C@@H](N)CCCCN)C(=O)N[C@@H](CCCCN)C(=O)N[C@@H](CCCCN)C(=O)N[C@@H](CCCCN)C(N)=O`, the outcome in the data set on Pseudomonas aeruginosa [1], in the data set with Pseudomonas aeruginosa [2], in the data set on Pseudomonas aeruginosa [3] and in the data set with Pseudomonas aeruginosa [4] was Active. The same compound showed an Activity in the data set on Pseudomonas aeruginosa [5] of 40%.

`CC[C@H](C)[C@H](NC(=O)[C@H](CCCCN)NC(=O)[C@H](CCC(=O)O)NC(=O)[C@H](CCCCN)NC(=O)[C@H](CO)NC(=O)[C@H](CCCCN)NC(=O)[C@H](CCCNC(=N)N)NC(=O)[C@H](Cc1ccccc1)NC(=O)[C@H](Cc1ccccc1)NC(=O)[C@H](CC(=O)O)NC(=O)CNC(=O)[C@H](CC(C)C)NC(=O)[C@@H](N)CC(C)C)C(=O)NCC(=O)N[C@@H](CCCCN)C(=O)N[C@@H](CCC(=O)O)C(=O)N[C@@H](Cc1ccccc1)C(=O)N[C@@H](CCCCN)C(=O)N[C@@H](CCCNC(=N)N)C(=O)N[C@H](C(=O)N[C@H](C(=O)N[C@@H](CCC(N)=O)C(=O)N[C@@H](CCCNC(=N)N)C(=O)N[C@H](C(=O)N[C@@H](CCCCN)C(=O)N[C@@H](CC(=O)O)C(=O)N[C@@H](Cc1ccccc1)C(=O)N[C@@H](CC(C)C)C(=O)N[C@@H](CCCNC(=N)N)C(=O)N[C@@H](CC(N)=O)C(=O)N[C@@H](CC(C)C)C(=O)N[C@H](C(=O)N1CCC[C@H]1C(=O)N[C@@H](CCCNC(=N)N)C(=O)N[C@H](C(=O)N[C@@H](CCC(=O)O)C(=O)N[C@@H](CO)C(N)=O)[C@@H](C)O)C(C)C)[C@@H](C)CC)C(C)C)[C@@H](C)CC`: in data set [6], the metabolised at 0.5 h, 100 µM stood at 100%.

Turning to `CC(C)C[C@H](NC(=O)[C@H](CC(C)C)NC(=O)[C@H](CCCCN)NC(=O)[C@H](CC(C)C)NC(=O)[C@H](CC(C)C)NC(=O)[C@H](CCCCN)NC(=O)[C@H](CCCCN)NC(=O)[C@H](CC(C)C)NC(=O)[C@H](CC(C)C)NC(=O)[C@H](CCCCN)NC(=O)[C@H](CCCCN)NC(=O)[C@H](CC(C)C)NC(=O)[C@H](CC(C)C)NC(=O)[C@H](CCCCN)NC(=O)[C@@H](N)CC(C)C)C(N)=O`, the inhibition result with Pseudomonas aeruginosa [7], with Pseudomonas aeruginosa [8], with Pseudomonas aeruginosa [9], in the data set on Pseudomonas aeruginosa [10], in the data set on Pseudomonas aeruginosa [11] and in the data set on Pseudomonas aeruginosa [12] was “Active” throughout. Moreover, the inhibition entry in the data set on Pseudomonas aeruginosa [13] and in the data set with Pseudomonas aeruginosa [14] was “Active” each time. For the same compound, the result in the data set with Pseudomonas aeruginosa [15], in the data set on Pseudomonas aeruginosa [16], with Pseudomonas aeruginosa [17], with Pseudomonas aeruginosa [18], in the data set on Pseudomonas aeruginosa [19] and in the data set with Pseudomonas aeruginosa [24] was Active. Besides, the outcome in the data set on Pseudomonas aeruginosa [25] and with Pseudomonas aeruginosa [26] was Active. The Activity in the data set with Pseudomonas aeruginosa [20] is 41.24%; in the data set with Pseudomonas aeruginosa [21], 57.94%; in the data set with Pseudomonas aeruginosa [22], over 97.91%; with Pseudomonas aeruginosa [23], over 97.91%.
